# Only some compounds are listed: those with a hit (about 1.4% of all), similar ones and a draw of the others.
# HIV Env fusion: HIV envelope-mediated fusion inhibition. HeLa-JRFL Env/CEM21 cell fusion, luciferase. inhibition, % at 12.3 µM. hit rate 1.1% among 360,000;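 active = mean replicate inhibition score of at least 50 and every replicate individually at or above 50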;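 also: 0% = plate neutral controls and 100% = maraviroc near 300 nM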
# GSK3A inh: blocks human GSK-3 alpha kinase; P49840; ADP-Glo luminescence, 60 min; inhibition, % at 10 µM; hit rate 0.1% among 320,000; AID 2650;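 active = more than half of replicates show inhibition above 20%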;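 also: GST-tagged GSK-3 alpha with peptide substrate and 25 µM ATP; 0% = DMSO neutral wells and 100% = GW8510 positive control wells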
# Target sequence (P49840 whole entry, looked up): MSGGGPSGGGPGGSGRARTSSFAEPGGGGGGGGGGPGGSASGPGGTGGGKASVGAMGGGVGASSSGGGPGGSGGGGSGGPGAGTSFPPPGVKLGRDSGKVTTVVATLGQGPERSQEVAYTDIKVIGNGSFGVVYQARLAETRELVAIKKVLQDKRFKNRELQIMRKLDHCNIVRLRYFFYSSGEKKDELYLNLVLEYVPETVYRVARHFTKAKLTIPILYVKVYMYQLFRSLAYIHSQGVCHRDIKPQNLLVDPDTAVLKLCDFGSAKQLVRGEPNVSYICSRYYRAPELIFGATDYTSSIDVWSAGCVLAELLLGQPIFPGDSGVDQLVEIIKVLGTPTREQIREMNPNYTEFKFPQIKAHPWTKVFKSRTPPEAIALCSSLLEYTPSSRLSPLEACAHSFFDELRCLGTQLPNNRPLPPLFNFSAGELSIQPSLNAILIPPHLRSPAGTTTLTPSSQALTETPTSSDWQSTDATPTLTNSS
# CDK5 inh: CDK5/p35 (human) kinase inhibition. Q00535+Q15078. Recombinant CDK5/p35, ADP-Glo luminescence, 60 min. inhibition, % at 10 µM. hit rate 0.01% among 330,000;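 active = highest replicate inhibition of at least 50% and at least 75% of replicates reaching 50%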;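 also: plate controls were DMSO neutral control for no effect and GW8510 at 10 µM for full effect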
# STK33 inh: blocks human STK33 kinase activity; purified STK33, MBP phosphorylation, ADP-Glo luminescence; inhibition, % at 10 µM; hit rate 0.073% among 320,000; AID 2661;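 active = inhibition at or above 25%, using the most active replicate where run in duplicate; inactive = inhibition below 25%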
# GSK3beta inhib: human GSK3beta kinase inhibition. activity score (negative = inhibition), % at 10 µM. AID 2097. hit rate 0.038% among 300,000. GST-GSK3beta kinase, ADP-Glo luminescence, 60 min; stronger effect = lower value. P49841;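 active = more than half of replicate wells score below -50%, meaning over 50% inhibition versus plate controls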;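 also: 0% = median DMSO wells and -100% = median GW8510 positive control wells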
#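 Test system: GST-tagged human GSK3beta kinase, cell-free; evaluation: activity score scaled between in-plate DMSO and GW8510 controls; measured by: ADP-Glo luminescence; incubation: 60 min reaction, RT; benchmarks: DMSO and 20 µM GW8510; reagent: peptide substrate plus 25 µM ATP (final); medium: Tris/MgCl2 kinase buffer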
# INS-1E GSIS act: primary screen for activators of insulin secretion dependent on glucose, INS-1E cells, GLuc reporter luminescence. hit rate 0.61% among 370,000. activation, % at 16.6 µM. AID 743287. INS-1E GLuc reporter insulin secretion, 2-3 h;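 active = lowest replicate activation of at least 40%, so every replicate reaches that level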;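 also: 0% = median of neutral control wells and 100% = median of IBMX positive control wells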
# Active calls of the source: *; ? = inconclusive; · = not tested or not shown; ! = not confirmed by another sample; [ ] = dose if it differs, or a comment.
SMILES,HIV Env fusion,GSK3A inh,CDK5 inh,STK33 inh,GSK3beta inhib,INS-1E GSIS act
Cc1ccc(-c2ccc3c(c2)O[C@@H](CN(C)Cc2ccccc2)[C@H](C)CN([C@@H](C)CO)S3(=O)=O)cc1,23.9[16.7 µM],·,·,·,·,5.2
N#Cc1nc(N2CCOCC2)nc(N2CCOCC2)n1,·,0.0,1.4,1.2,-5.9,56.9*
S=C(NCc1ccco1)N1CCN(c2nc(-c3ccc(Cl)cc3)cs2)CC1,24.1,-5.3,0.7,-2.8,-0.5,6.8
CCOc1ccccc1CNC(=O)CCn1ccc2cc(S(=O)(=O)N3CCCCC3)ccc21,61.5*,-1.1,4.0,-0.1,-26.3,9.4
COc1cccc(C(=O)O/N=C(\N)c2ccccn2)c1,38.6,46.4,41.1,37.2*,·,-5.5
CC(=O)c1cc2c(cc1C)CCCC2(C)C,16.2,·,·,·,·,43.2*
C[C@H]1CN([C@@H](C)CO)C(=O)c2cc(-c3cccnc3)cnc2O[C@H]1CN(C)Cc1ccccc1,14.3[16.7 µM],·,·,·,·,7.8
C[C@H](CO)N1C[C@H](C)[C@@H](CN(C)C(=O)NC2CCCCC2)Oc2c(cccc2N(C)C)C1=O,84.6*!,1.0,-5.0,0.1,·,-8.0
O=C(C[C@H]1C=C[C@@H](NC(=O)Nc2ccc3c(c2)OCO3)[C@@H](CO)O1)NCc1ccc(F)cc1,·,·,·,·,·,-4.2
C=CC[C@@H](CC(=O)N(CCO)Cc1ccccc1)C(=O)N[C@@H](COC(=O)[C@@H](CC=C)Cc1ccc(F)cc1)Cc1ccccc1,95.0*,-0.6,-3.4,0.5,·,-48.5
CC/C(=C\C1CCCCC1)C(NP(=O)(c1ccccc1)c1ccccc1)c1ccccc1 (configuration not stated),107.3*,-1.6,0.3,-0.5,1.2,72.3
CCc1nnc(NC(=O)c2nc(S(=O)(=O)Cc3cccc(C)c3)ncc2Cl)s1,63.4*,-5.6,-0.2,0.9,-4.9,1.4
COc1ccc(S(=O)(=O)N(C)C[C@@H]2Oc3ccc(N(C)C)cc3C(=O)N([C@@H](C)CO)C[C@@H]2C)cc1,47.0[16.7 µM],·,·,·,·,11.6
Cc1ccc(NC(=O)c2ccc(Cl)c(S(=O)(=O)N3CCCCCC3)c2)nc1,61.1*,0.9,1.3,-1.2,-1.3,-2.2
C[C@H](CO)N1C[C@H](C)[C@H](CN(C)C(=O)c2ccccc2)OCCCC[C@H](C)Oc2ccc(NC(=O)Nc3ccc4c(c3)OCO4)cc2C1=O,60.9*[16.7 µM],·,·,·,·,-8.8
COc1ccc(C2C3=C(CC(C)(C)CC3=O)Nc3n[nH]c(C)c32)cc1 (configuration not stated),·,40.8,-0.2,2.2,-33.4,·
COc1cc2c(c(OCC(=O)NC(C)C)c1)C(=O)O[C@@H](C)CCCC(=O)CCCCC2,87.5*,-0.2,-0.4,-0.6,-3.5,-4.0
CCN(C[C@H]1N[C@@](C)(C(=O)OC)[C@H]2C(=O)N(Cc3ccccc3)C(=O)[C@@H]12)S(=O)(=O)c1ccc(OC)cc1,?,-1.7,-1.8,0.4,·,2.6
C[C@@H]1CN([C@H](C)CO)C(=O)c2cc(NC(=O)Nc3ccccc3)ccc2O[C@@H](C)CCCCO[C@H]1CN(C)C(=O)Nc1ccc(C(F)(F)F)cc1,·,·,·,·,·,5.4
COc1ccc(C(=O)O/N=C(\N)c2ccc(Br)cc2)cc1,-95.8,-2.9,-1.3,1.6,0.4,5.6
O=C(Nc1ccc2c(c1)[C@@H]1C[C@@H](CC(=O)N3CCCCC3)O[C@H](CO)[C@@H]1O2)C1CCOCC1,1.7[16.7 µM],·,·,·,·,20.2
C[C@H](CO)N1C[C@H](C)[C@H](CN(C)S(=O)(=O)c2ccccc2F)Oc2ncc(/C=C/c3ccccc3)cc2C1=O,70.8*[16.7 µM],·,·,·,·,-9.3
COc1ccc([N+](=O)[O-])c(S(=O)(=O)c2ccc(Cl)cc2)n1,15.8,8.9,-3.7,6.9,-0.6,59.1*
C[C@@H]1CN(C)C(=O)c2cc(N(C)C)ccc2O[C@H]1CN(C)C,·,·,·,·,·,-4.0
Cc1c(N=C2NC(=O)/C(=C/c3ccc(O)cc3)S2)c(=O)n(-c2ccccc2)n1C,-4.3,-1.2,2.0,2.1,0.8,24.4
SMILES,HIV Env fusion,GSK3A inh,CDK5 inh,STK33 inh,GSK3beta inhib,INS-1E GSIS act
CCC(=O)N1C[C@H](C)[C@H](OC)CN(C)C(=O)c2cc(NC(=O)c3ccccc3)ccc2OC[C@H]1C,·,·,·,·,·,6.4
COc1ccccc1NC(=O)N(C)C[C@@H]1OCc2ccccc2-c2c(n(C)c3ccccc23)C(=O)N([C@H](C)CO)C[C@@H]1C,66.6*,·,·,·,·,-9.6
Cc1cc(-c2ccc(S(=O)(=O)N3CCN(C)CC3)s2)on1,5.2,-5.5,·,0.7,2.9,42.6*
O=C(Nc1ccc(Br)cc1)c1cc2ccccn2n1,-105.0,-5.3,-0.9,-0.6,3.1,54.3*
CN(Cc1ccccc1)c1ncnc2sccc12,4.9,-0.9,1.0,1.3,1.7,-13.1
CN(C)c1ccnc(Nc2ccccc2)c1C#N,9.2,0.3,-1.0,-1.7,2.2,16.7
O=C(Nc1cc(S(=O)(=O)N2CCCCC2)ccc1Cl)c1ccccc1NS(=O)(=O)c1ccc(F)cc1,70.9*,-3.0,-0.4,-0.6,1.5,-23.3
O=C1OCCC1Sc1nnc(-c2ccc(Cl)cc2Cl)o1 (configuration not stated),58.7*,1.9,-0.4,-1.5,-0.8,-9.4
CC[C@@]1(C(=O)OC)N[C@H](CN(C)C(C)=O)[C@@H]2C(=O)N(Cc3ccccc3)C(=O)[C@@H]21,18.4,·,0.2,·,·,24.3
O=C(/C=C/c1cccc([N+](=O)[O-])c1)c1ccc([N+](=O)[O-])o1,55.8*,-1.7,-7.2,-1.6,-0.2,-16.1
C[C@@H]1CN([C@H](C)CO)C(=O)c2cc(NC(=O)CCN3CCOCC3)ccc2O[C@H]1CN(C)S(=O)(=O)c1cn(C)cn1,·,·,·,·,·,15.7
COC(=O)[C@]12C[C@H](CC(=O)N3CCCC3)C(=O)N(CCC3=CCCCC3)C1=C[C@H](C(C)(C)C)O[C@@H]2C,19.8,·,·,·,·,294.0*
Clc1ccc(-c2noc(CSc3nnc(-c4ccncc4)n3-c3ccccc3)n2)cc1,93.6*,-0.9,-1.6,-0.2,-5.8,-9.2
CC(=O)N1CCN(c2nnc(-c3ccc(C)cc3)c3ccccc23)CC1,17.3,1.1,-0.1,-2.0,1.7,40.9*
COc1ccc(-c2cn[nH]c2-c2ccc(OC)cc2O)cc1,58.3*,-2.1,1.0,2.3,-1.2,3.4
C=CC[C@@H](CC(=O)N(CCO)Cc1ccccc1)C(=O)N[C@H](COC(=O)[C@@H](CC=C)Cc1ccc(F)cc1)Cc1ccccc1,-10.1,2.1,-1.6,-0.8,·,-29.3
Nc1c(S(=O)(=O)c2ccccc2)cnc2c(-c3ccc(F)cc3)cnn12,68.0*,-2.8,6.3,-4.6,0.9,·
Cc1ccc(OCC(=O)N2CCN(c3nnc(-c4ccccc4)c4ccccc34)CC2)cc1,43.0,-2.0,-4.5,0.0,2.6,·
Cc1cccc(CS(=O)(=O)c2ncc(Cl)c(C(=O)Nc3nnc(C(C)C)s3)n2)c1,·,-3.8,-3.2,-0.9,-2.4,·
COc1ccc(Cl)cc1C(=O)NNC(=S)NC(=O)c1cc(-c2ccc(Cl)cc2)nc2ccccc12,94.4*,-1.0,-0.9,0.4,1.1,·
CCOC(=O)c1cnc2ccc(Cl)cc2c1N1CCN(C)CC1,17.3,64.2*,3.4,3.7,-42.2,18.5

# Assay outcomes: PubChem, Broad Institute
